High-throughput results from PubChem BioAssay.
Most compounds without a hit are left out; they make up all but 1.8% or so of the library.
HKDC1 inhibitor = blocks human hexokinase HKDC1 activity; Q2TB90; recombinant HKDC1, G6PDH/diaphorase resazurin coupled fluorescence; inhibition, % at 20 µM; hit rate 0.16% among 340,000; AID 493160;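 active = inhibition above about 35% when tested at 20 µM, limit read from the data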
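Test system: recombinant HKDC1 (HK5) hexokinase enzyme, produced in-house; Amount: enzyme 5 µg/mL final; Buffer or medium: Tris pH 8.0 buffer with MgCl2, Tween-20, BSA, BME; Reagent: glucose and ATP substrates; Doses: 20 µM test compound, 1% DMSO; Incubation: 90 min reaction incubation at room temperature, dark; Detection: resorufin fluorescence at 613 nm.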
Scp1 inh = blocks human Scp-1 phosphatase activity. Q9GZU7. Recombinant Scp1, phosphopeptide, malachite green phosphate absorbance. inhibition, % at 20 µM. hit rate 0.88% among 340,000;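 active = inhibition above about 50% at 20 µM, limit read from the data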
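Test system: SCP-1 phosphatase catalytic domain, residues 76-261; measured by: colorimetric phosphate reagent with accelerator and stabiliser, absorbance at 630 nm; timing: enzyme reaction 45 min at room temperature, colour 5 min, stabilisation 30 min; also added: Phosphorylated 17-residue peptide substrate; compound dosing: one concentration, 20 µM, with 1.0% DMSO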
DNMT1 block = blocks human DNA methyltransferase DNMT1 | P26358 | DNMT1 molecular beacon, Hinp1I cleavage, fluorescence | inhibition (reported as % activation of signal), % at 10 µM | hit rate 0.83% among 360,000; in the data active = inhibition above about 50%
STEP inh = STEP (human) phosphatase inhibition; recombinant STEP, OMFP fluorogenic substrate, fluorescence; AID 588621; inhibition, % at 20 µM; P54829; hit rate 0.25% among 360,000;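 active = inhibition at 20 µM, scaled per plate between control wells, above about 37%, limit read from the data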
Target sequence (P54829 whole entry, looked up): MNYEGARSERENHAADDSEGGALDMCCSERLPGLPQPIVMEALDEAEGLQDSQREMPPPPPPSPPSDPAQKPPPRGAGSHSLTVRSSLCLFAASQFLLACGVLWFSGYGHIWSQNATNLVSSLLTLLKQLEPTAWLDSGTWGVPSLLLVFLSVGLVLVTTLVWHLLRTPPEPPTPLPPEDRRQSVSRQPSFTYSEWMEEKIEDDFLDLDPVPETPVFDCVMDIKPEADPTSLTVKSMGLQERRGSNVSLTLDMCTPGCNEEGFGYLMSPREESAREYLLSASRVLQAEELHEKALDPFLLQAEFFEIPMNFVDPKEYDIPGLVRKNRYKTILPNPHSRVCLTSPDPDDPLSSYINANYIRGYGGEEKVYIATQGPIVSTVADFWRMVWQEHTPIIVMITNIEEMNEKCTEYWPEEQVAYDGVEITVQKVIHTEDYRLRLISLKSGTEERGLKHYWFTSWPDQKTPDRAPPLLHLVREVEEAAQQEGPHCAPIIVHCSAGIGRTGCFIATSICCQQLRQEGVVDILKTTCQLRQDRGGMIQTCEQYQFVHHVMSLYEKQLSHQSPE
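System: STEP phosphatase, cell-free reaction; Buffer or medium: Bis-Tris pH 6.0 buffer with DTT, detergent; Incubation: 20 min at room temperature, dark; Measured by: fluorescence, 480/540 nm.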
SUMO1-SIM PPI = alters human SUMO1 binding to SIM partners. SUMO1 binding to a labelled peptide, TR-FRET, 1 h. hit rate 0.33% among 360,000. inhibition, % at 20 µM. AID 602429; in the data active = inhibition above about 37%
Target sequence (P63165 whole entry, looked up): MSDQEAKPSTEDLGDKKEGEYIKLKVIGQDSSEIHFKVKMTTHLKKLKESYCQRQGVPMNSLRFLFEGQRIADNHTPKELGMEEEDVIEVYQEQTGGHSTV
LMPTP block = blocks human LMPTP phosphatase; recombinant LMPTP-A, OMFP fluorogenic substrate, fluorescence intensity; inhibition, % at 20 µM; hit rate 0.22% among 360,000;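 active = compounds that cut the enzyme signal by at least half of the control window in the single-dose screen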
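Test system: LMPTP-A phosphatase enzyme. Amount: LMPTP-A at 0.625 nM final in the reaction. Reagent: OMFP substrate, 400 µM final. Times: 50 min at room temperature. Signal: endpoint fluorescence intensity from OMFP dephosphorylation. Read-out basis: % inhibition. Benchmarks: no-enzyme and uninhibited controls.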
Of the large screens only hits and unclear results are named; the others gave an inactive call; ! = repeats disagree.

Cn1c(SCC(=O)Nc2ccccc2)nnc1-c1ccc(NC(=O)CCc2ccccc2)cc1	none
O=C(O)c1cc(C(=O)O)cc(-c2ccc(/C=c3/sc4nc5ccccc5n4c3=O)o2)c1	Scp1 inh 70 (no result: DNMT1 block, STEP inh, SUMO1-SIM PPI, LMPTP block)
CC(=O)OCC1=C(C(=O)O)N2C(=O)[C@@H](NC(=O)CSc3ccncc3)[C@H]2SC1	Scp1 inh 77
CN(C)/C=C/C(=O)c1ccc(OCCN(C)c2ccccn2)cc1	LMPTP block 51
CC1(C(=O)NS(=O)(=O)c2cccs2)CCN1C(=O)Cc1ccc(Cl)cc1Cl (stereo not drawn)	none (no result: HKDC1 inhibitor, Scp1 inh)
CC(C)c1ccc(S(=O)(=O)N2CCN(CC(=O)c3ccc(O)c(O)c3)CC2)cc1	LMPTP block 68 (no result: HKDC1 inhibitor, Scp1 inh)
CCOC(=O)N1CCC(NC(=O)c2ccccc2C(=O)O)CC1	SUMO1-SIM PPI 43
Cc1ccc(NCCN(C)C)c2c(=O)c3cc(O)ccc3sc12	DNMT1 block 57
COCCCOc1ccnc(CS(=O)c2nc3ccccc3[nH]2)c1C (stereo not drawn)	STEP inh 73.5
COc1ccc(-c2ccc(-c3noc(-c4ccco4)n3)c(OC)n2)cc1	none
CCC(CO)Oc1cc(NC(=O)c2ccc(C)cc2)c2ncn(C(C)C)c2c1 (stereo not drawn)	none
COc1ccc(-c2cc(C(=O)Nc3cc(Br)ccc3O)no2)cc1	DNMT1 block 57, LMPTP block 69
COc1ccc(CNC[C@@H](CCCCN(C)Cc2ccc(OC)cc2)N2C[C@H](c3ccccc3)N(CCc3ccc(Cl)c(Cl)c3)C(=O)C2=O)cc1	LMPTP block 57
C=C(C)C(=O)Oc1ccc(N=Nc2ccc(C)cc2)ccc1=O	Scp1 inh 85.4, DNMT1 block 95.4, SUMO1-SIM PPI 47.5
COCOc1cccc(CN2CCC(C)(Oc3ccc(C(C)=O)cc3)C2)c1 (stereo not drawn)	none (no result: HKDC1 inhibitor, Scp1 inh)
Clc1ccc(C2=Nn3c(nnc3-c3cccnc3)SC2)s1	none
CCOC(=O)C12CNC(=O)C(C(=O)OCC)(CNC1=O)C2	SUMO1-SIM PPI 40
N#CC1(NC(=O)COC(=O)c2cc([N+](=O)[O-])ccc2N2CCOCC2)CCCCC1	none
Cc1ccccc1NC(=O)COC(=O)c1cccnc1	none
Cc1ccc(C)c(-n2sc3ccc(F)cc3c2=O)c1	Scp1 inh 70.4
Fc1cccc2sc(Nc3nnc(-c4ccccc4)o3)nc12	Scp1 inh 50.7
COc1cccc(-c2csc3nnc(SCC(=O)c4ccc(NC(C)=O)cc4)n23)c1	SUMO1-SIM PPI 42.6
COC(=O)c1cc(C(=O)Nc2nc3ccccc3[nH]2)cc([N+](=O)[O-])c1	none
CC[C@]12c3[nH]c4cc(-c5ccco5)ccc4c3CCN1C(=O)[C@@H](CC(=O)NCCCOC)C[C@@H]2C(=O)N1CCN(C(=O)c2ccco2)CC1	none
CCc1ccc(OCC(=O)NC(C)C)cc1	none
O=C1NC(=S)S/C1=C\c1ccc(SCc2ccco2)o1	HKDC1 inhibitor 51, Scp1 inh 77, DNMT1 block 103, STEP inh 50, SUMO1-SIM PPI 83, LMPTP block 76
Cc1cc(C)c(NC(=O)CNC(=O)c2cc(C3CC3)nn2-c2ccccc2)c(C)c1	none
CN(C)CCNc1cccc2sc3ccc(O)cc3c(=O)c12	DNMT1 block 56 (no result: HKDC1 inhibitor, Scp1 inh)
CC(=O)Nc1ccc(S(=O)(=O)N2CCN(c3nc(NC4CCCC4)c4ccccc4n3)CC2)cc1	LMPTP block 63
C=CCn1c(SCC(=O)c2ccc(O)c(O)c2)nnc1-c1cccnc1	Scp1 inh 72.5
O=C(COc1ccccc1)Nc1sc2c(c1C(=O)NCc1cccnc1)CCCC2	LMPTP block 51
O=C(CCCN1C(=O)C(=Cc2ccc3c(c2)OCO3)SC1=S)Nc1ccc(C(=O)O)c(O)c1	LMPTP block 52 (no result: HKDC1 inhibitor, Scp1 inh)
OC[C@@H]1CN(Cc2ccc(-c3ccccc3)cc2)C[C@H](n2cnc3c(NCc4ccc(F)cc4)ncnc32)O1	none (no result: HKDC1 inhibitor, Scp1 inh)
CCc1ccccc1N(CC(=O)NC(C)(C)C)C(=O)CCC(=O)Nc1ccccn1	none
O=C(C[n+]1cccc2ccccc21)c1ccc(NC(=O)c2ccccc2)cc1	none
O=c1oc2c(O)c(O)cc3c(=O)oc4c(O)c(O)cc1c4c23	HKDC1 inhibitor 54, Scp1 inh 96, DNMT1 block 88, STEP inh 99, SUMO1-SIM PPI 94, LMPTP block 86
O=C(/C=C/c1ccco1)NCC(=O)N/N=C/c1ccc(Cl)cc1	none
CC(C)C(C(=O)O)N1C(=O)/C(=C/c2cccn2C)SC1=S (stereo not drawn)	none
O=C(CN1C(=O)/C(=C/c2cccc(Cl)c2)SC1=S)NC1C=CS(=O)(=O)C1 (stereo not drawn)	none
CC(C)COc1ccc(C(=O)Nc2ccc(NC(=O)c3ccco3)cc2)cc1	none
COc1ccccc1C(=O)N=Nc1c(O)[nH]c2ccc([N+](=O)[O-])cc12	none
O=C(Nc1cccc(Cl)c1)Nc1nnc(-c2ccncc2)s1	none
Cc1nc2cc(-c3ccsc3-n3c(C)ccc3C)[nH]n2c(=O)c1Cl	SUMO1-SIM PPI 41
COCCOC(=O)C1=C(C)NC(=O)NC1c1cccc2ccccc12 (stereo not drawn)	none
CSc1nc(SCC(=O)O)c2sc3nc(-c4ccccc4)c4c(c3c2n1)CCC4	Scp1 inh 60.2, DNMT1 block 96.8, STEP inh 97.0, SUMO1-SIM PPI 100.7, LMPTP block 94.7
CC(C)c1cc(-c2cc(C(=O)NCc3ccccc3)on2)nc(NCC2CC2)n1	none
CCOC(=O)Cc1cc(=O)n(-c2nc3ccccc3s2)[nH]1	SUMO1-SIM PPI 38
O=C1C=C(NCCc2cc(Br)c(O)c(Br)c2)C(=O)c2ncccc21	DNMT1 block 92, STEP inh 46, SUMO1-SIM PPI 41
CCCCCCCCCCCCCCCC[n+]1ccc(C(N)=O)cc1	SUMO1-SIM PPI 52
COc1ccc(-n2sc3ccc(F)cc3c2=O)cc1	Scp1 inh 80.9
O=C(Nc1ccc(C2=NCCN2)cc1)c1ccc(C(=O)Nc2ccc(C3=NCCN3)cc2)c([N+](=O)[O-])c1	SUMO1-SIM PPI 96, LMPTP block 82
CCOc1ncccc1C(=O)NNC(=O)c1ccccc1-n1cccc1	none
O=C(CSc1ccc(Cl)cc1)c1ccco1	Scp1 inh 73, DNMT1 block 98
COc1ccc2[nH]c3c(=O)n(/N=C/c4ccc(OC)c(CN5CCCC5)c4)c(C)nc3c2c1	SUMO1-SIM PPI 66
O=C(CN1CCN(S(=O)(=O)c2ccc(Br)cc2)CC1)c1ccc(O)c(O)c1	LMPTP block 59
Cc1ccc(S(=O)(=O)c2c(N)n(CCC(C)C)c3nc4ccccc4nc23)cc1	SUMO1-SIM PPI 42.4
COCCN(CC(=O)Nc1cccc(C)c1C)C(=O)c1cc2c(s1)CCC2	Scp1 inh 61
O=C(CN1C(=O)/C(=C/c2ccccc2F)SC1=S)NC1C=CS(=O)(=O)C1 (stereo not drawn)	DNMT1 block 54
CC(=O)c1ccc(-c2ccc(/C=C(/Sc3n[nH]c(C)n3)C(=O)O)o2)cc1	none
CCN(CC(=O)Nc1c(F)cccc1F)C(=O)c1ccc2ccccc2n1	none
NS(=O)(=O)c1cc(C(=O)NC2CCSc3ccccc32)ccc1Cl (stereo not drawn)	Scp1 inh 94, DNMT1 block 84, STEP inh 100, SUMO1-SIM PPI 121, LMPTP block 71
